Measurements as given in publication PMC3787694 (Biochimica et biophysica acta, 2010).
Structures can show the parent of a compound that is named as a salt. Where two headings read alike, the source gives them in different places.

Legend:
α3β4 AChR = settings: cited from earlier work
[1] = target: human fetal muscle AChR (α1β1γδ) in TE671 cells (Homo sapiens, UniProt P02708+P07510+P11230+Q07001); type: cell-based
[2] = target: Torpedo AChR ion channel ([3H]18-MC site) (Tetronarce californica, UniProt P02710+P02712+P02714+P02718); type: binding; settings: for nH / ΔG / Ki: [3H]18-MC; for ΔG: 298K
Sequence of Torpedo AChR ion channel ([3H]18-MC site) (P02710 25-461): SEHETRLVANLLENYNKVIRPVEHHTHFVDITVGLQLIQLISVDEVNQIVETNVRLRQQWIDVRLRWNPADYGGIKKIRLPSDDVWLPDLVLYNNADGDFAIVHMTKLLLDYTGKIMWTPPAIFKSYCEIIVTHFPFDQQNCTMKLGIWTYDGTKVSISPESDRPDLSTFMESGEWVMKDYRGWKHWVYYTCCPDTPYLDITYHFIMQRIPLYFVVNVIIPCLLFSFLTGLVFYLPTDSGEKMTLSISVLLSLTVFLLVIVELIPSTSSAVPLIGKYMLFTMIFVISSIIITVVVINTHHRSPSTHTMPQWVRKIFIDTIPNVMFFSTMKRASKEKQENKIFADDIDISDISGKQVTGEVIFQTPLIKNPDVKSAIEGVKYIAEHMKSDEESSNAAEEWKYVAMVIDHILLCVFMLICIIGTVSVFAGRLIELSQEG
Sequence of Torpedo AChR ion channel ([3H]18-MC site) (P02712 25-493): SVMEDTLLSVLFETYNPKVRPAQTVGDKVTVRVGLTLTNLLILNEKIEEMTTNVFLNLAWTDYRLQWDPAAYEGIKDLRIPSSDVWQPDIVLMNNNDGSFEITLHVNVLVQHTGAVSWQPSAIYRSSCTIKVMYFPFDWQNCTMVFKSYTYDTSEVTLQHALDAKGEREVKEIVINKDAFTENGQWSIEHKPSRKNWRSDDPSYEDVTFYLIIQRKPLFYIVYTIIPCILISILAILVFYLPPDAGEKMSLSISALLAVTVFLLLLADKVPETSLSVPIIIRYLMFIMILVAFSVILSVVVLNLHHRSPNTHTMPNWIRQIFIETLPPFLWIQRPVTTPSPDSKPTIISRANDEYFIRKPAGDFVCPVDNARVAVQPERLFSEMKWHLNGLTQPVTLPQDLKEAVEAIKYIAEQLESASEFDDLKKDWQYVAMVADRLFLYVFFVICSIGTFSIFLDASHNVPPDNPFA
Sequence of Torpedo AChR ion channel ([3H]18-MC site) (P02714 18-506): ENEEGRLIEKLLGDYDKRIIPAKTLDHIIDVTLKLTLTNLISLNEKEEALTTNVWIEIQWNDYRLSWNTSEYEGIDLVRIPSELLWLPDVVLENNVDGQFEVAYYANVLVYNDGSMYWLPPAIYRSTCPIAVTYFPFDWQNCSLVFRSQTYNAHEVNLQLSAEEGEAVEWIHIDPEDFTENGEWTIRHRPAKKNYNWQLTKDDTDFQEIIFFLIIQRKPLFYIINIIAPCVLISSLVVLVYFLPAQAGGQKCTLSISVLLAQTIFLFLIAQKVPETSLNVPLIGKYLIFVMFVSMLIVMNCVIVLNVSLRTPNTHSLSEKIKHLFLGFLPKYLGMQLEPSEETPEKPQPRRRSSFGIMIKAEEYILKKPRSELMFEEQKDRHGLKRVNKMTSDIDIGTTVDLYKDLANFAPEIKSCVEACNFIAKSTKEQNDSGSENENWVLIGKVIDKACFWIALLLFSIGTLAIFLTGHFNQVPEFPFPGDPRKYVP
Sequence of Torpedo AChR ion channel ([3H]18-MC site) (P02718 22-522): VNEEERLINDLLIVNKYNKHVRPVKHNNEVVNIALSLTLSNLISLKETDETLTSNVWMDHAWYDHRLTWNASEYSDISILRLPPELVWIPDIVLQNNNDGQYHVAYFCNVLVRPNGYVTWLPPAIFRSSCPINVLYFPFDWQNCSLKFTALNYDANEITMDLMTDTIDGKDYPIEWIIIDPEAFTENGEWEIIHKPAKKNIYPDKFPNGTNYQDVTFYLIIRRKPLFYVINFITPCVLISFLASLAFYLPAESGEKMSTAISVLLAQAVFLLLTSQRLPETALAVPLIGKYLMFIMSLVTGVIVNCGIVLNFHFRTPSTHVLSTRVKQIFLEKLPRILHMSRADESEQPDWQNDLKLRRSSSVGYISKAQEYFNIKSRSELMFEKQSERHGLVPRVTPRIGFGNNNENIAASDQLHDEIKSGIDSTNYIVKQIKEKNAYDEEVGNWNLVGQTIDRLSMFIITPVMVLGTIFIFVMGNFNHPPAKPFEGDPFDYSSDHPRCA

Torpedo AChR [3] = target: T1, Torpedo AChR (Tetronarce californica, UniProt P02710+P02712+P02714+P02718); assay: biochemical; type: binding; settings: for apparent nH: [3H]cytisine binding enhancement; for fractional occupancy (θ): calculated with Eq. (2)
T1 sequence (P02710 25-461): as the sequence (P02710 25-461) above
T1 sequence (P02712 25-493): as the sequence (P02712 25-493) above
T1 sequence (P02714 18-506): as the sequence (P02714 18-506) above
T1 sequence (P02718 22-522): as the sequence (P02718 22-522) above

Torpedo AChR [4] = settings: cited from earlier work
AChR = settings: cited from earlier work
Torpedo AChR [5] = target: T1, Torpedo AChR; assay: Equilibrium binding of [3H]18-MC to Torpedo AChR native membranes
Outline: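 [3H]18-MC plus unlabelled ligand was added at 0.07–1.2 μM for 2 h at RT, then filtered. Nonspecific binding was measured with 100 μM unlabelled ligand. Kd was taken from the Rosenthal-Scatchard slope and sites/AChR from its x-intercept.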

[6] = target: Torpedo AChR ion channel ([3H]TCP site) (Tetronarce californica, UniProt P02710+P02712+P02714+P02718); assay: [3H]TCP competition binding to Torpedo AChRs in different conformational states; settings: for Ki / nH / ΔG: [3H]TCP; for ΔG: 298K
Sequence of Torpedo AChR ion channel ([3H]TCP site) (P02710 25-461): as the sequence (P02710 25-461) above
Sequence of Torpedo AChR ion channel ([3H]TCP site) (P02712 25-493): as the sequence (P02712 25-493) above
Sequence of Torpedo AChR ion channel ([3H]TCP site) (P02714 18-506): as the sequence (P02714 18-506) above
Sequence of Torpedo AChR ion channel ([3H]TCP site) (P02718 22-522): as the sequence (P02718 22-522) above

[7] = target: Torpedo AChR ion channel ([3H]ibogaine site) (Tetronarce californica, UniProt P02710+P02712+P02714+P02718); assay: [3H]ibogaine competition binding to Torpedo AChRs
Sequence of Torpedo AChR ion channel ([3H]ibogaine site) (P02710 25-461): as the sequence (P02710 25-461) above
Sequence of Torpedo AChR ion channel ([3H]ibogaine site) (P02712 25-493): as the sequence (P02712 25-493) above
Sequence of Torpedo AChR ion channel ([3H]ibogaine site) (P02714 18-506): as the sequence (P02714 18-506) above
Sequence of Torpedo AChR ion channel ([3H]ibogaine site) (P02718 22-522): as the sequence (P02718 22-522) above

α4β2 AChR = settings: read-out: inhibitory potency; cited from earlier work
[8] = target: T2, Torpedo AChR (immobilized) (Tetronarce californica, UniProt P02710+P02712+P02714+P02718); assay: Thermodynamic parameters by non-linear chromatography; type: binding; settings: for Ea (drug dissociation): Arrhenius plot; for ΔG^20: Eq. (8), 293K; for ΔH^+: Eq. (10); for ΔH°: van't Hoff 10-25 °C
T2 sequence (P02718 22-522): as above
T2 sequence (P02712 25-493): as the sequence (P02712 25-493) above
T2 sequence (P02714 18-506): as the sequence (P02714 18-506) above
T2 sequence (P02710 25-461): as the sequence (P02710 25-461) above

[9] = target: T2, Torpedo AChR (immobilized); assay: Binding kinetics by non-linear chromatography on CMAC-Torpedo AChR column; settings: for Kd: Ka; for koff: 20 °C; for ΔG^20: Eq. (4); for kon: kon=koff·Ka
Torpedo AChR [10] = settings: cited from earlier work; remark: listed apart in the source
[11] = 5 min pre-incubation IC50 comparison
[12] = epibatidine treated column (desensitized state)
[13] = α-BTx treated column (resting state)

Sequence of human fetal muscle AChR (α1β1γδ) in TE671 cells (P02708 21-457): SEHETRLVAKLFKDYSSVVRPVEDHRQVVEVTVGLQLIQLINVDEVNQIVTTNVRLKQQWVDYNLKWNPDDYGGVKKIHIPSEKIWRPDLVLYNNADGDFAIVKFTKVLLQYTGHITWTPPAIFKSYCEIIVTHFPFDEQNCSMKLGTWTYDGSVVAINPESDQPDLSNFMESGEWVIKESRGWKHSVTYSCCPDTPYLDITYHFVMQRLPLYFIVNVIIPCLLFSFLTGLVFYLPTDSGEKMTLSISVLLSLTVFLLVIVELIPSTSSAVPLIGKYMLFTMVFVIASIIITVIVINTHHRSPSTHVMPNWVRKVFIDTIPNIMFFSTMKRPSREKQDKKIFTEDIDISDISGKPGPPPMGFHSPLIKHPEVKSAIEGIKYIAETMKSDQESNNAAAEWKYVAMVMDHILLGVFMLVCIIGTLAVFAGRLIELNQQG
Sequence of human fetal muscle AChR (α1β1γδ) in TE671 cells (Q07001 22-517): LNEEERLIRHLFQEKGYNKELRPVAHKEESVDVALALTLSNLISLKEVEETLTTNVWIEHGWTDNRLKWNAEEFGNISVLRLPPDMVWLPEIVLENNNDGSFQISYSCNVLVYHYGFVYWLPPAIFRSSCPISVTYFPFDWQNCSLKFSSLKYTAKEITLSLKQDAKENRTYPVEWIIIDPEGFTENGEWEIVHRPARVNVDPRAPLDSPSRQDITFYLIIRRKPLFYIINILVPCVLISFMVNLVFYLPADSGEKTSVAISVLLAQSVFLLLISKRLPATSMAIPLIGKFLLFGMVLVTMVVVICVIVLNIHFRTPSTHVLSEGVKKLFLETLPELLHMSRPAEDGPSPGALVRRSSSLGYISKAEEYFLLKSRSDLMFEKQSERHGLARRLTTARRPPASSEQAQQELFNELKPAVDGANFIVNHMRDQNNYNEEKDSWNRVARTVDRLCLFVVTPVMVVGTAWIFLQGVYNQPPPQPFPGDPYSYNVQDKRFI
Sequence of human fetal muscle AChR (α1β1γδ) in TE671 cells (P11230 24-501): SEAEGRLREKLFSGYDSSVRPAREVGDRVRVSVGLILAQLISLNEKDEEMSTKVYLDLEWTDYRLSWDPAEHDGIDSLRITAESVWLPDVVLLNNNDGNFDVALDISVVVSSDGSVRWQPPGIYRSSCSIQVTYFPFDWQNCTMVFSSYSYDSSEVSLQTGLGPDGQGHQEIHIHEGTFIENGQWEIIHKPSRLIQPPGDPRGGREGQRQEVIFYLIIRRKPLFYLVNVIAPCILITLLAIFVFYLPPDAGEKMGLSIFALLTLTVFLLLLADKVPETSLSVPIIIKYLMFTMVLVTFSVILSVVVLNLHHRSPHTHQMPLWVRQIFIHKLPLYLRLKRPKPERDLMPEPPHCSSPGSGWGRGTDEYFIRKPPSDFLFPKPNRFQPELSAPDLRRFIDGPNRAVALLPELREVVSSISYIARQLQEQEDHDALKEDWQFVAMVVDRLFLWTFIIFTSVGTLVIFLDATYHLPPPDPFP
Sequence of human fetal muscle AChR (α1β1γδ) in TE671 cells (P07510 23-517): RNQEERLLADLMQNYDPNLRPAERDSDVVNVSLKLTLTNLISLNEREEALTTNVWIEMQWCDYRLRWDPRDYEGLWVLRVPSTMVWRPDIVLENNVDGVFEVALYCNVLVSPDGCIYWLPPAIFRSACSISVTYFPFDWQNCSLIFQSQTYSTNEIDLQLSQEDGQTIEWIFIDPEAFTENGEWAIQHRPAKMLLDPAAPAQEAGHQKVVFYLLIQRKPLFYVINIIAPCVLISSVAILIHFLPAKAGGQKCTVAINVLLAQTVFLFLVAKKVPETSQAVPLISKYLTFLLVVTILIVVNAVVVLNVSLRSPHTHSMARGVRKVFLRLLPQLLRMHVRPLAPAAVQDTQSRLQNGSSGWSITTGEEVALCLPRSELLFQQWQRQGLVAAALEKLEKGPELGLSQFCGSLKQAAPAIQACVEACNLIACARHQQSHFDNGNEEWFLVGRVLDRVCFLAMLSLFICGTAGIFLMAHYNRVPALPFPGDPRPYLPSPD

In the case of ibogaine, the IC50 (α3β4 AChR) is given as 0.22 µM, the “nH (Hill coefficient)” value ([1]; pre-incubation 5 min) is given as 2.00 ±0.29 and the nH ([2]; desensitized/CCh-bound state) is given as 1.11 ±0.07. For the same compound, the ΔG ([2]; desensitized/CCh-bound state) was -6.86 ± 0.048 kcal/mol, the nH ([2]; resting/α-BTx-bound state) was 1.04 ±0.08 and the ΔG ([2]; resting/α-BTx-bound state) was -6.76 ± 0.048 kcal/mol. The “apparent nH” value (Torpedo AChR [3]) was 0.99±0.22.

For `[3H]c1cc([3H])c(=O)n2c1[C@H]1CNC[C@H](C1)C2` [[^3H]cytisine, [^3H]cytisine hydrochloride, reference compound], the “fractional occupancy (θ)” value (Torpedo AChR [3]; bound to the desensitized AChR, 7.7 nM) was ~0.017% and the “fractional occupancy (θ)” value (Torpedo AChR [3]; bound to the resting AChR, nH = 1, 7.7 nM) was ~0.005%.

With `c1ccc(C2(N3CCCCC3)CCCCC2)cc1` [PCP, phencyclidine] the “nH (Hill coefficient)” value ([1]; pre-incubation 5 min) was 2.30 ±0.04, the Ki ([2]; desensitized/CCh-bound state) was 0.41 ± 0.03 µM and the Ki ([2]; resting/α-BTx-bound state) was 0.73 ± 0.05 µM. It also gave a nH ([2]; desensitized/CCh-bound state) of 0.76 ± 0.03, a ΔG ([2]; desensitized/CCh-bound state) of -8.7 ± 0.024 kcal/mol and a nH ([2]; resting/α-BTx-bound state) of 0.88 ± 0.05. For the same compound, the ΔG ([2]; resting/α-BTx-bound state) was -8.37 ± 0.048 kcal/mol and the “inhibition of the specific binding of [3H]18-MC” value ([2]; both conformational states) was ~100%.

In the case of [^3H]Ibogaine, the Kd (Torpedo AChR [4]) is given as 5.4 µM.

In the case of `O=c1cccc2n1C[C@@H]1CNC[C@H]2C1` [cytisine], the Ki (AChR; desensitized state) is listed as 0.45 µM and the Ki (AChR; resting state) is listed as 1.6 µM.

“[^3H]18-Methoxycoronaridine [[^3H]18-MC]” showed a stoichiometric ratio (Torpedo AChR [5]; desensitized/CCh-bound state) of 0.86 ± 0.13 binding sites/AChR and a Kd (Torpedo AChR [5]; desensitized/CCh-bound state (1 mM CCh), Rosenthal-Scatchard plot) of 0.23 µM.

In the case of `Clc1ccc(C2CC3CCC2N3)cn1` (racemic) [(±)-epibatidine, reference compound], the nH of activation ([1]; agonist activation) is reported as 1.23 ±0.06.

In the case of `COCC[C@H]1CC2CN3CCc4c([nH]c5ccccc45)[C@](C(=O)OC)(C2)[C@H]13` [18-MC, 18-methoxycoronaridine], the Ki ([6]; desensitized/CCh-bound state) is reported as 0.17 ± 0.01 µM, the Ki ([6]; resting/α-BTx-bound state) is reported as 1.4 ± 0.1 µM and the “fold higher affinity in the desensitized AChR than in the resting AChR” value ([6]; [3H]TCP binding site) is reported as ~8 fold. The nH ([6]; desensitized/CCh-bound state) was 1.11 ±0.07, the ΔG ([6]; desensitized/CCh-bound state) was -9.23 ± 0.024 kcal/mol and the nH ([6]; resting/α-BTx-bound state) was 0.89 ± 0.06. For the same compound, the ΔG ([6]; resting/α-BTx-bound state) was -7.98 ± 0.048 kcal/mol, the “inhibition of the specific binding of [3H]TCP” value ([6]; both conformational states) was ~100% and the IC50 (α3β4 AChR) was 0.75 to 0.9 µM. The Kd (Torpedo AChR [5]) was 0.23 ± 0.04 µM, the Ki [7] was 0.61 ± 0.08 µM and the nH ([7]; [3H]ibogaine, desensitized/CCh-bound state) was 1.02 ±0.13. For the same compound, the ΔG ([7]; [3H]ibogaine, desensitized/CCh-bound state, 298K) was -8.48 ± 0.072 kcal/mol, the “inhibition of the specific binding of [3H]ibogaine” value ([7]; both conformational states (so in the source)) was ~100% and the “increase of potency by longer pre-incubation periods” value ([1]; 4 or 24 h vs 5 min pre-incubation) was ~2 fold. For the same compound, the “fold more potent than PCP” value [1, 11] was ~4 fold, the “fold more potent than ibogaine” value [1, 11] was ~2 fold and the “nH (Hill coefficient)” value ([1]; pre-incubation 5 min) was 1.56 ±0.15. The “nH (Hill coefficient)” value ([1]; pre-incubation 240 min) was 1.90 ±0.20, the “nH (Hill coefficient)” value ([1]; pre-incubation 1440 min) was 1.61 ±0.13 and the “manner of inhibition of hα1β1γδ AChR” value ([1]; pre-treatment with 1, 10 and 100 μM) was “dose dependent and noncompetitive manner”. For the same compound, the IC50 (α4β2 AChR) was > 20 µM, the “enthalpic contribution relative to the entropic contribution” value ([8]; desensitized AChR) was “more than 2 fold” and the “−TΔS°” value [8, 12] was -2.68 ± 0.287 kcal/mol. For the same compound, the “Ea (drug dissociation)” value [8, 12] was 5.35 ± 0.359 kcal/mol, the “ΔG^20” value [8, 12] was -8.68 ± 0.335 kcal/mol and the “ΔH^+” value [8, 12] was 4.78 ± 0.359 kcal/mol. For the same compound, the “ΔH°” value [8, 12] was -5.98 ± 0.263 kcal/mol, the “−TΔS°” value [8, 13] was -3.7 ± 0.263 kcal/mol and the “Ea (drug dissociation)” value [8, 13] was 3.92 ± 0.17 kcal/mol. For the same compound, the “ΔG^20” value [8, 13] was -8.13 ± 0.335 kcal/mol, the “ΔH^+” value [8, 13] was 3.32 ± 0.17 kcal/mol and the “ΔH°” value [8, 13] was -4.42 ± 0.263 kcal/mol. For the same compound, the Ki ([2]; desensitized/CCh-bound state) was 0.47 ± 0.03 µM, the Ki ([2]; resting/α-BTx-bound state) was 1 ± 0.1 µM and the “fold higher affinity for the desensitized AChR compared to the resting AChR” value ([2]; [3H]18-MC competition) was ~2 fold. For the same compound, the nH ([2]; desensitized/CCh-bound state) was 1.02 ±0.06, the ΔG ([2]; desensitized/CCh-bound state) was -8.63 ± 0.048 kcal/mol and the nH ([2]; resting/α-BTx-bound state) was 0.70 ± 0.05. The ΔG ([2]; resting/α-BTx-bound state) was -8.2 ± 0.072 kcal/mol, the Kd [9, 12] was 0.337 µM and the Kd [9, 13] was 0.885 µM. The koff [9, 12] was 0.077 ± 0.001 s⁻¹, the “ΔG^20” value [9, 12] was -8.68 ± 0.024 kcal/mol and the kon [9, 12] was 228000 ± 3000 M⁻¹ s⁻¹. The koff [9, 13] was 0.109 ± 0.005 s⁻¹, the “ΔG^20” value [9, 13] was -8.1 ± 0.024 kcal/mol and the kon [9, 13] was 123000 ± 2000 M⁻¹ s⁻¹. For the same compound, the EC50 (Torpedo AChR [3]) was 0.3 ± 0.1 µM, the “fold more potent than ibogaine to induce AChR desensitization” value (Torpedo AChR [3]) was ~90 fold and the “apparent nH” value (Torpedo AChR [3]) was 0.81±0.20.

For `c1csc(C2(N3CCCCC3)CCCCC2)c1` [[^3H]TCP, [Piperidyl-3,4-^3H(N)]-(N-(1-(2 thienyl)cyclohexyl)-3,4-piperidine)], the Kd (Torpedo AChR [10]; desensitized state) is given as 0.25 µM and the Kd (Torpedo AChR [10]; resting state) is given as 0.83 µM.
